The nature of data set [1]: Inhibition of HCV isolate HC-J4 NS5B deltaC21 polymerase. More on the design: species or system Hepatitis C virus isolate HC-J4. In a few lines:
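Genotype 1b J4 ΔC21 enzyme (5 nM) in 20 mM Tris pH 7.5 with 5 mM MgCl₂, 5 mM KCl, 1 mM EDTA, 2 mM DTT and 0.01% BSA, room temperature. Serial DMSO dilutions were preincubated with enzyme for 5 min. Reaction was started with 250 nM 5′-biotin-rU₁₂ primer, poly-rA template, UTP and ³H-UTP, in 5% DMSO, and run 2 h. Stopped with EDTA/streptavidin SPA beads, then CsCl; scintillation counting.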

For the next data set, the system named is Hepatitis C virus. Put plainly: Antiviral activity against HCV 1b infected in human HuH7 cells after 46 to 50 hrs by luc/neo ET replicon assay. It counts as functional, organism-based, Hepacivirus hominis. The following applies: genotype 1b, Huh-7. Summed up:
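Huh-7 cells stably carrying luc/neo ET replicon, grown in DMEM with 10% FCS, were seeded at 5 × 10³ cells/well. Serially diluted compounds were added about 24 h after plating, at 1% final DMSO. After 46–50 h exposure, cells were lysed with BrightGLO reagent for 2 min at 20 °C and luminescence was read.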

Data set [2] in a line: Cytotoxicity against human HuH7 cells. It counts as cell-based, Huh-7.
The nature of data set [3]: Inhibition of HCV 1a NS5B polymerase. The arrangement: species or system Hepatitis C virus subtype 1a.

Bounds are passed on as bounds.

Compound `CC(C)CCc1c(O)c2c(c3ccccc13)OCN1C2=Nc2ccc(NS(C)(=O)=O)cc2S1(=O)=O` yielded an IC50 in data set [1] of 1.3 µM. In the data set with Hepatitis C virus, this compound gave an EC50 of 12 µM. Also, in data set [2], the midpoint of cytotoxicity, the CC50, lay at 35 µM.
Taken in the same sequence, the figures for `CC(C)CCc1cc(C2=NS(=O)(=O)c3ccccc3N2)c(O)c2ccccc12` were 8.4 µM, 26 µM and 37 µM.
Regarding `CC(C)CCc1c(F)c(C2=NS(=O)(=O)c3cc(NS(C)(=O)=O)ccc3N2)c(O)c2ccccc12`, in data set [1], the IC50 worked out at 0.031 µM. This compound had an EC50 with Hepatitis C virus of 2.7 µM. The CC50 in data set [2] is greater than 100 µM.
For `COc1c(C2=NS(=O)(=O)c3ccccc3N2)cc(CCC(C)C)c2ccccc12`, in that order: 27 µM, 9.5 µM and 13 µM.
Taken in the same sequence, the figures for `CC(C)CCc1c2c(c(O)c3ccccc13)C1=NS(=O)(=O)c3cc(NS(C)(=O)=O)ccc3N1CO2` were 8.7 µM, greater than 100 µM and greater than 100 µM.
Taken in the same sequence, the figures for `CC(C)CCc1cc(C2=NS(=O)(=O)c3cc(NS(C)(=O)=O)ccc3N2)c(O)c2ccccc12` were 0.15 µM, 4.3 µM and greater than 100 µM.
Consider `COc1c(C2=NS(=O)(=O)c3cc(NS(C)(=O)=O)ccc3N2)c(OC)c2ccccc2c1CCC(C)C`, for which the IC50 in data set [1] is 0.63 µM. This compound returned an EC50 in the data set on Hepatitis C virus greater than 100 µM. This compound also yielded a 50% cytotoxic concentration (CC50) in data set [2] of 40 µM.
Taken in the same sequence, the figures for `COc1c(C2=NS(=O)(=O)c3cc(NS(C)(=O)=O)ccc3N2)cc(CCC(C)C)c2ccccc12` were 0.048 µM, 21 µM and 51 µM.
Taken in the same sequence, the figures for `COc1c(C2=NS(=O)(=O)c3cc(NS(C)(=O)=O)ccc3N2)c(O)c(CCC(C)C)c2ccccc12` were 0.005 µM, 1.1 µM and 110 µM.
As to `CC(C)CCc1c2c(c(O)c3ccccc13)C1=Nc3ccc(NS(C)(=O)=O)cc3S(=O)(=O)N1CO2`, the IC50 in data set [1] came to 0.49 µM. In the data set with Hepatitis C virus, the midpoint of the response, the EC50, lay at 8.4 µM. For the same compound, in data set [2], half-maximal cytotoxicity (CC50) was put at 33 µM.
For the compound `CC(C)CCn1c(=O)c(C2=NS(=O)(=O)c3ccccc3N2)c(O)c2ccccc21`, the EC50 with Hepatitis C virus is 0.417 µM.
`CC(C)CCC1(O)C(=O)C(C2=NS(=O)(=O)c3cc(NS(C)(=O)=O)ccc3N2)=C(O)c2ccccc21` (stereo not given) showed an IC50 in data set [1] of less than 0.005 µM. In the data set on Hepatitis C virus, this compound showed an EC50 of 0.019 µM. Further, in data set [2], the CC50 was greater than 100 µM.
Taken in the same sequence, the figures for `COc1c(C2=NS(=O)(=O)c3cc(NS(C)(=O)=O)ccc3N2)c(O)c2ccccc2c1CCC(C)C` were 0.037 µM, 2.9 µM and 120 µM.
Taken in the same sequence, the figures for `CC(C)CCc1c(O)c2c(c3ccccc13)OCN1C2=NS(=O)(=O)c2cc(NS(C)(=O)=O)ccc21` were 0.53 µM, 34 µM and greater than 100 µM.
With `CC(C)CC[C@@]1(C)C(=O)C(C2=NS(=O)(=O)c3cc(NS(C)(=O)=O)ccc3N2)=C(O)c2ccccc21`, the figures for the IC50 in data set [1] and in data set [3] were 0.00033 µM and 0.00125 µM, respectively.
For `CC(C)CCc1c(F)c(C2=NS(=O)(=O)c3ccccc3N2)c(O)c2ccccc12`, the IC50 in data set [1] was found to be 0.11 µM. In addition, in the data set on Hepatitis C virus, the midpoint of the response, the EC50, lay at 19 µM. For the same compound, the CC50 in data set [2] was 12 µM.

Broadly, the IC50 is the point on the concentration scale where inhibition reaches its midpoint. A lower IC50 goes with greater potency. Broadly, the EC50 is the concentration at which the effect is half-maximal. Usually CC50 stands for the concentration that lowers cell viability or growth by half. Higher therefore signals better tolerance by the cells.

For the origin of these results see ChEMBL document CHEMBL1153632, “HCV NS5B polymerase inhibitors 1: Synthesis and in vitro activity of 2-(1,1-dioxo-2H-[1,2,4]benzothiadiazin-3-yl)-1-hydroxynaphthalene derivatives” (Bioorg Med Chem Lett, 2009).
